Data taken from ChEMBL document CHEMBL1177654, “[d4U]-spacer-[HI-236] double-drug inhibitors of HIV-1 reverse-transcriptase” (Bioorg Med Chem, 2010).

Columns and labels:
[1] = molecular target: Human immunodeficiency virus type 1 reverse transcriptase (Human immunodeficiency virus 1, UniProt Q72547); assay: Inhibition of HIV1 reverse transcriptase-mediated thymidine incorporation into D23/D36 primer-template preincubated for 15 mins by polyacrylamide gel-electrophoresis
How it was run: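 RT at 6 nM active sites (from pre-steady-state active-site titration) pre-incubated ≥15 min with 1 μM 5′-radiolabelled D23/D36 primer/template, then ≥15 min on ice with inhibitor (DMSO held constant, <2%; DMSO-only control). Reaction started with 5 μM dTTP plus 10 mM MgCl2 (final concentrations), 15 min at 37 °C, quenched with 0.3 M EDTA. Products resolved on 20% denaturing PAGE. IC50 taken from a hyperbolic fit of product versus inhibitor concentration.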

[2] = test system: MT2; assay: Cytotoxicity against human MT2 cells after 5 days by MTT assay; type: cell-based; settings: mt2, 120 h
How it was run: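 Mock-infected MT-2 cells (1 × 10^5 cells/mL) grown 5 days in RPMI 1640 with 10% dFBS and kanamycin at varying compound concentrations, in triplicate. Viability read by MTT (5 h), then acidified isopropanol lysis and absorbance at 595 nm. Triplicate averages plotted against concentration; CC50 is the concentration reducing viable cells by 50%.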

[3] = test system: Human immunodeficiency virus 1; assay: Antiviral activity against HIV1 3B infected in human MT-2 cells assessed as inhibition of viral-mediated cell death after 5 days by MTT assay; type: functional, organism-based; settings: Human immunodeficiency virus 1, 3B, MT2, 120 h
How it was run: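 MT-2 cells at 1 × 10^5 cells/mL infected with wild-type HIV-IIIB at MOI 0.1, cultured 5 days in RPMI 1640 with 10% dFBS and kanamycin across varying compound concentrations in triplicate. MTT added for 5 h, cells lysed with acidified isopropanol, absorbance read at 595 nm. Triplicate averages plotted as dose-response curves; EC50 is the concentration inhibiting viral-mediated cell death by 50%.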

SMILES	IC50 [1] [nM]	CC50 [2] [nM]	EC50 [3] [nM]
COc1ccc(OCCOCCOCC#Cc2cn([C@H]3C=C[C@@H](CO)O3)c(=O)[nH]c2=O)c(CCNC(=S)Nc2ccc(Br)cn2)c1	850	43000	1900
COc1ccc(OCCC#Cc2cn([C@H]3C=C[C@@H](CO)O3)c(=O)[nH]c2=O)c(CCNC(=S)Nc2ccc(Br)cn2)c1	61	17000	250
COc1ccc(OC)c(CCNC(=S)Nc2ccc(Br)cn2)c1	38	> 1000	
COC(=O)[C@H](C)NP(=O)(OC[C@@H]1C=C[C@H](n2cc(C#CCOCCOCCOCCOCCOc3ccc(OC)cc3CCNC(=S)Nc3ccc(Br)cn3)c(=O)[nH]c2=O)O1)Oc1ccc(C)cc1 (stereo not given in full)	2300	11000	2900
COc1ccc(OCCOCC#Cc2cn([C@H]3C=C[C@@H](CO)O3)c(=O)[nH]c2=O)c(CCNC(=S)Nc2ccc(Br)cn2)c1	575	38000	1300
Cc1cn([C@H]2C=C[C@@H](CO)O2)c(=O)[nH]c1=O [STAVUDINE]	9600	> 100000	2300
COc1ccc(OCCOCCOCCOCCOCC#Cc2cn([C@H]3C=C[C@@H](CO)O3)c(=O)[nH]c2=O)c(CCNC(=S)Nc2ccc(Br)cn2)c1	1400	18000	3100
